A word on the solubility: it is how much of the substance goes into solution per volume. Broadly, the IC50 is the concentration at which inhibition is half-maximal. Broadly, the Ki is a dissociation constant, usually derived from enzyme kinetics or from competition with a known ligand.

The results in this text go back to ChEMBL document CHEMBL1154537, “Synthesis and evaluation of pyrido-thieno-pyrimidines as potent and selective Cdc7 kinase inhibitors” (Bioorg Med Chem Lett, 2009).

A short description of data set [1]: Solubility at pH 6.5. The following applies: buffer. It counts as physicochemical.
Data set [2] has as its target T1, CDC7/DBF4 (Cell division cycle 7-related protein kinase/Activator of S phase kinase) (Homo sapiens, UniProt O00311). The experiment in a line: Inhibition of human recombinant Cdc7/Dbf4 by HTRF assay. In general terms: Time-resolved FRET reads energy transfer from a long-lived donor to a nearby acceptor.
The nature of data set [3]: Permeability in human Caco-2 cells. The following applies: read-out: permeability. It counts as ADME, cell-based. (Caco-2 cells form a polarised layer with tight junctions and transporters.)
The target of data set [4] is T1, CDC7/DBF4 (Cell division cycle 7-related protein kinase/Activator of S phase kinase). The experiment in a line: Inhibition of human recombinant Cdc7/Dbf4 by IMAP assay. The format is protein-complex assay.
For data set [5], the target named is T2, Serine/threonine-protein kinase Sgk1 (Homo sapiens, UniProt O00141).
T2 sequence (O00141 whole entry): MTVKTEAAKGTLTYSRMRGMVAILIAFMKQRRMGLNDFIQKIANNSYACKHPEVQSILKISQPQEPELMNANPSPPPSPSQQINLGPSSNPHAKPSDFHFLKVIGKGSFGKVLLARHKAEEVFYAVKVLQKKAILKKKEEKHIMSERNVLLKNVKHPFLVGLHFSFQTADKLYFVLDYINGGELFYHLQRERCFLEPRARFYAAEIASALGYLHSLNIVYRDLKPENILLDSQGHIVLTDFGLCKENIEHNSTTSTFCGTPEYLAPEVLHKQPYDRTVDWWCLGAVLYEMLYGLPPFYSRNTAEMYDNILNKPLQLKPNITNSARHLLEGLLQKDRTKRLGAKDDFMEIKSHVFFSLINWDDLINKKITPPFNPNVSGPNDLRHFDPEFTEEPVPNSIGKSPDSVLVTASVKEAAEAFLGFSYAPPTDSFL
Kind of data set: Inhibition of human SGK by IMAP assay.

Data set [6] in a line: Inhibition of human PKA by IMAP assay.
The test system of the next data set is RKO. Kind of data set: Cytotoxicity against human RKO cells MTT assay. The format is functional, cell-based. The method in brief: (§1)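 MTT viability assay on human colon cancer cell lines exposed in vitro across a compound concentration range. IC50 was taken from the dose-response.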
Background: Formazan colour is commonly taken as a measure of viable cells.

For data set [7], the target named is Tyrosine-protein kinase Fyn (Homo sapiens, UniProt P06241). The experiment in a line: Inhibition of human Fyn by IMAP assay.
Another data set deals with HCT-116. The experiment in a line: Cytotoxicity against human HCT116 cells MTT assay. The format is functional, cell-based. The method in brief: as §1
Data set [8] in a line: Inhibition of human CDK4/Cyclin D by IMAP assay.
Data set [9] concerns the target Cyclin-dependent kinase 1/cyclin B1 (Homo sapiens, UniProt P06493). Kind of data set: Inhibition of human CDK1/Cyclin B by IMAP assay. The format is protein-complex assay.
A further data set concerns the target T3, Ephrin type-B receptor 3 (Homo sapiens, UniProt P54753).
T3 sequence (P54753 whole entry): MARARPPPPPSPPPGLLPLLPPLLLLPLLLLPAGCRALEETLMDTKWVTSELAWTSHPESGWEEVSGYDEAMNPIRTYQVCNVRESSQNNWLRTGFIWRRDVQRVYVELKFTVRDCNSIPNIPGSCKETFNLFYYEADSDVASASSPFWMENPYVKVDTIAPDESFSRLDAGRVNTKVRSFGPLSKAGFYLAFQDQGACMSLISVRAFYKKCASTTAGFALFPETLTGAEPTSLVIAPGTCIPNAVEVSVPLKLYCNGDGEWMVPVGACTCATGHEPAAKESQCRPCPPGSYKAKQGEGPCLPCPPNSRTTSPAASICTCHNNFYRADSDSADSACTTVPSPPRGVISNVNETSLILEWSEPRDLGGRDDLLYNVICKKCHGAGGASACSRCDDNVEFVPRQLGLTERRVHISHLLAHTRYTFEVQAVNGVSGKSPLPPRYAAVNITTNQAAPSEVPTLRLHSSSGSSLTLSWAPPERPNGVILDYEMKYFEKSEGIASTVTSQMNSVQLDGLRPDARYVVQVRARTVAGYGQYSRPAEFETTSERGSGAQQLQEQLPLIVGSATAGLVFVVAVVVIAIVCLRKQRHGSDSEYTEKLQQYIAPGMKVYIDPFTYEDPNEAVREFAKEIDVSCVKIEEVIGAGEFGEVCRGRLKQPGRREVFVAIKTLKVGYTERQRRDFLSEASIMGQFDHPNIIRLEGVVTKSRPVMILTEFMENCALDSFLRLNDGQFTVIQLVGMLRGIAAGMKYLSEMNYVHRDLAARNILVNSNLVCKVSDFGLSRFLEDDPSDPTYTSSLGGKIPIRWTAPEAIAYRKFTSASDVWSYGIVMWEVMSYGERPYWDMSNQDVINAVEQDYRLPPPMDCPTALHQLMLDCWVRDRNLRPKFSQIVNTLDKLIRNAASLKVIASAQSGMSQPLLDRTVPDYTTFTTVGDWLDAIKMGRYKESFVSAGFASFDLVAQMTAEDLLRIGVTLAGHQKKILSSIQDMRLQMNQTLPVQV
The experiment in a line: Inhibition of human EphB3 by IMAP assay.

Data set [10] has as its target Mitogen-activated protein kinase 1 (Homo sapiens, UniProt P28482). The experiment in a line: Inhibition of human ERK2 by IMAP assay.
The target of data set [11] is Protein kinase C delta type (Homo sapiens, UniProt Q05655). Kind of data set: Inhibition of human PKCdelta by IMAP assay.
The next data set has as its system SW480. Kind of data set: Cytotoxicity against human SW480 cells MTT assay. The format is functional, cell-based. Put shortly: as §1
Data set [12] concerns the target CDC7/DBF4 (Cell division cycle 7-related protein kinase/Activator of S phase kinase) (Homo sapiens) (UniProt Q9UBU7+O00311). Kind of data set: Inhibition of Cdc7/Dbf4-mediated MCM2 phosphorylation in human HCT116 cells assessed as decrease in faster migration of protein at 20 uM after 18 hrs by Western blot analysis. To be noted: HCT-116. It counts as cell-based. Put shortly:
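HCT116 cells were arrested with 100 nM nocodazole for 16 h and mitotic cells were collected by shake-off and washed. The resulting G1 cells were incubated with 20 µM compound or DMSO for 18 h. MCM2 and phospho-MCM2 were read by Western blot.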

Data set [13] has as its target Cyclin-dependent kinase 2 (Homo sapiens, UniProt P24941). Kind of data set: Inhibition of human CDK2/Cyclin E by IMAP assay.
Data set [14] concerns the target RAC-alpha serine/threonine-protein kinase (Homo sapiens, UniProt P31749). Kind of data set: Inhibition of human AKT by IMAP assay.
The target of data set [15] is Protein kinase C alpha type (Homo sapiens, UniProt P17252). The experiment in a line: Inhibition of human PKCalpha by IMAP assay.

Calls of active or inactive are those of the source. The rule behind the calls is not given here.

T1 sequence (Q9UBU7 whole entry): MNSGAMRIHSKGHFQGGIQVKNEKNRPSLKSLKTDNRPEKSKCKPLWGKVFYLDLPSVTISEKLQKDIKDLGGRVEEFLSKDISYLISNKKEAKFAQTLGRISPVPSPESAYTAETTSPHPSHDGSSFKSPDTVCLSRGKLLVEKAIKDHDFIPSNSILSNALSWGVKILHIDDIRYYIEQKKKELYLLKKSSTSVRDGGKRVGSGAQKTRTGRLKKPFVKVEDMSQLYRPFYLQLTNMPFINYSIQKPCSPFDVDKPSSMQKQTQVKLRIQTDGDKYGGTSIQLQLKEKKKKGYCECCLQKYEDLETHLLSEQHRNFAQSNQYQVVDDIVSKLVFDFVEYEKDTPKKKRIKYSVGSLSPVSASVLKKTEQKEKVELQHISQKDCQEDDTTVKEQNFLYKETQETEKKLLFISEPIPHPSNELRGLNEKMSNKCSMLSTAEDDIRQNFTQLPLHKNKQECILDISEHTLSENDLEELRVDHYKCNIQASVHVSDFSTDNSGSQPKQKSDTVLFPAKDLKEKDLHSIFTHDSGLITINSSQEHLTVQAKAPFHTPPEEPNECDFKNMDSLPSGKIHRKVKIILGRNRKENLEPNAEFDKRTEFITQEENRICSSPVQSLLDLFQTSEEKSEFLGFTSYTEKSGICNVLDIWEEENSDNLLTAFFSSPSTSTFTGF
T1 sequence (O00311 whole entry): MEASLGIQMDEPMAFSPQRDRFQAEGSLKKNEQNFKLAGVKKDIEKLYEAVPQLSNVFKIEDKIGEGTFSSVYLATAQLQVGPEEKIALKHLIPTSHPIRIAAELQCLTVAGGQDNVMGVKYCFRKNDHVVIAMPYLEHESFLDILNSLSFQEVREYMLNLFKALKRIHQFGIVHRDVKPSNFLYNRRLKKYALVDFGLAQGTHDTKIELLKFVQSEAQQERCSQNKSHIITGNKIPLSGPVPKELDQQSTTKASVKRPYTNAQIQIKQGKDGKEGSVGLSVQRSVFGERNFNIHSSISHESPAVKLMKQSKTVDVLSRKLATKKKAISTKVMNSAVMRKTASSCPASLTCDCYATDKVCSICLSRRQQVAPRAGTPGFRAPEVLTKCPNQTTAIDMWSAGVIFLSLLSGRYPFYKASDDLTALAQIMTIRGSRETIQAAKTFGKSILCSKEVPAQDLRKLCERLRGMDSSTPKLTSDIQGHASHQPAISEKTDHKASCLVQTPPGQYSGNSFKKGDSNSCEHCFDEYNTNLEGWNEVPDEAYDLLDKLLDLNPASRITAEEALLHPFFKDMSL
Cyclin-dependent kinase 1/cyclin B1, sequence (P06493 whole entry): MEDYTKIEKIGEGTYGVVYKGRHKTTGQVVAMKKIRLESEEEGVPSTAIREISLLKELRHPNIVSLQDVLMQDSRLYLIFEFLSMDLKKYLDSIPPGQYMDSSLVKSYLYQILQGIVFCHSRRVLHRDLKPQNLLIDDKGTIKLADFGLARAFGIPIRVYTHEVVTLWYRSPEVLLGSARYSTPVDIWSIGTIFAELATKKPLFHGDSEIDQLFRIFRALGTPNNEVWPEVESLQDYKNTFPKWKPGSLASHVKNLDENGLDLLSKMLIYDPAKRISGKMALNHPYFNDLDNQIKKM
Cyclin-dependent kinase 1/cyclin B1, sequence (P14635 whole entry, further chain): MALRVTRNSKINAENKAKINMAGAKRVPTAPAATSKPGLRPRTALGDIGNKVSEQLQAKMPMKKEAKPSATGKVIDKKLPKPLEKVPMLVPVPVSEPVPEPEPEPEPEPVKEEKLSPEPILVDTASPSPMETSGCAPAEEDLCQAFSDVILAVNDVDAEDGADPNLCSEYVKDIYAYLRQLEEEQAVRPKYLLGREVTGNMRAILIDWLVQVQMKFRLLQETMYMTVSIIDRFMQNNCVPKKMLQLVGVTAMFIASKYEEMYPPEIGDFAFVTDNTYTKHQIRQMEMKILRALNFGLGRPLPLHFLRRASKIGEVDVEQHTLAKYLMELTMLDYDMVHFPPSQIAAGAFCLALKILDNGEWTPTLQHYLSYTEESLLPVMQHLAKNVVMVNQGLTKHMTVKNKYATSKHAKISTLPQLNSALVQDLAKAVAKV
Tyrosine-protein kinase Fyn, sequence (P06241 whole entry): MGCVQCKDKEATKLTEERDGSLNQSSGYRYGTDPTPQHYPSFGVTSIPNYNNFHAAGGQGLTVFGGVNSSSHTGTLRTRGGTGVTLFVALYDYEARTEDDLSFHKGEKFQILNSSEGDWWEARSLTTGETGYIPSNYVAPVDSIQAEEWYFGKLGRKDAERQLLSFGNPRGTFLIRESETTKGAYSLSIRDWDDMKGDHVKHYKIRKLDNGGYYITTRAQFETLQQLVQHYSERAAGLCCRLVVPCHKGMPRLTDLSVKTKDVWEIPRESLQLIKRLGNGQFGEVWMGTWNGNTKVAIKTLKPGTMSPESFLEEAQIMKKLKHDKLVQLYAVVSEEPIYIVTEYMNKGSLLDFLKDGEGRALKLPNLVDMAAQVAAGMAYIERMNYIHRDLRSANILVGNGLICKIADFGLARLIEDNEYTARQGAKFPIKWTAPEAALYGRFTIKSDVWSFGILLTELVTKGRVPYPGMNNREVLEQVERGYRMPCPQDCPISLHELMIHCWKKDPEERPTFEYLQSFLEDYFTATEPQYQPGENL
RAC-alpha serine/threonine-protein kinase, sequence (P31749 whole entry): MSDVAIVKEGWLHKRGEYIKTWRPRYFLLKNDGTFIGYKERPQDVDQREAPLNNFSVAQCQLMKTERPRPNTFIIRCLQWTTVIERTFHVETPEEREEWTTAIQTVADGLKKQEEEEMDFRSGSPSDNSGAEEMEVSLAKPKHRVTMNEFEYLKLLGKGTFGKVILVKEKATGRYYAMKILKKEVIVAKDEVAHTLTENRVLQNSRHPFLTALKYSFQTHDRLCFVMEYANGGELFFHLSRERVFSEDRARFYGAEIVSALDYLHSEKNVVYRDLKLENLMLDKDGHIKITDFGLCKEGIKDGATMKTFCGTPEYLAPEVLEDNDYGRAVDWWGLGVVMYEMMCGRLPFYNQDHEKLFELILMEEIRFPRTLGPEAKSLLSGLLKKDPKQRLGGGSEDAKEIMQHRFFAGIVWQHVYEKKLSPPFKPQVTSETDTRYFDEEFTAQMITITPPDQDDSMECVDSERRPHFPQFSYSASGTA
CDC7/DBF4 (Cell division cycle 7-related protein kinase/Activator of S phase kinase) (Homo sapiens), sequence (O00311 whole entry, looked up): as the sequence (O00311 whole entry) above
CDC7/DBF4 (Cell division cycle 7-related protein kinase/Activator of S phase kinase) (Homo sapiens), sequence (Q9UBU7 whole entry, looked up): as the sequence (Q9UBU7 whole entry) above
Protein kinase C delta type, sequence (Q05655 whole entry): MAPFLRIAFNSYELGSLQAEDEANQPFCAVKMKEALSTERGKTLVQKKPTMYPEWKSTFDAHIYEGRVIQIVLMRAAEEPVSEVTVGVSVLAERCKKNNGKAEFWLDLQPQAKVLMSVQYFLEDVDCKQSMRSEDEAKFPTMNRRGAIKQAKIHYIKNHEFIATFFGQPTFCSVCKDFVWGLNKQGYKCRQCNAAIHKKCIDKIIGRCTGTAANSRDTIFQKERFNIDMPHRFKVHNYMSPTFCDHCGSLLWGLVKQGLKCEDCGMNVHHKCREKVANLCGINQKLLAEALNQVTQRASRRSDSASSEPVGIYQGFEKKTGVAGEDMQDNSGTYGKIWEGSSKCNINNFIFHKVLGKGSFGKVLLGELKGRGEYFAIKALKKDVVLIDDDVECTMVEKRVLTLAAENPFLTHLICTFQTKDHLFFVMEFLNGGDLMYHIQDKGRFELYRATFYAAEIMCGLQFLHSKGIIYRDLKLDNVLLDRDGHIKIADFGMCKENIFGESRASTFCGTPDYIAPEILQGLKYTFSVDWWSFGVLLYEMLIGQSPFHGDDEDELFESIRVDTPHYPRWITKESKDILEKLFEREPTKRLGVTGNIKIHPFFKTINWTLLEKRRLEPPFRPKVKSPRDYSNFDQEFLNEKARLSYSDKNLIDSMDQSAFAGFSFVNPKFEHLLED
Mitogen-activated protein kinase 1, sequence (P28482 whole entry): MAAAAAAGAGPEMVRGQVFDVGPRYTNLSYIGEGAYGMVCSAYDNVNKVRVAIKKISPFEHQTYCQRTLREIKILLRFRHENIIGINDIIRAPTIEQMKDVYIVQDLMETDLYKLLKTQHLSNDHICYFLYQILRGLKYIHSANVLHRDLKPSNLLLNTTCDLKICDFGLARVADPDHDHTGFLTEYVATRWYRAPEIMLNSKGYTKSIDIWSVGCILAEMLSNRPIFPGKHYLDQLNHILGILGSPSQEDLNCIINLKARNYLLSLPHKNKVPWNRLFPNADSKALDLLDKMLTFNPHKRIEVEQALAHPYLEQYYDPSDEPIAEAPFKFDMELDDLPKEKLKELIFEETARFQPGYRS

Compound `Cc1nc2sc3c(N)ncnc3c2c2c1CCC2` yielded a solubility in [1] of less than 30 µg/mL. Further, in [2], the IC50 was 30 nM. Further, the Papp in data set [3] was greater than 20 ×10⁻⁶ cm/s. Moreover, the Ki in [4] is 3 nM.
On the same counts, the results for `Nc1ncnc2c1sc1nc(C3CC3)cc(C(F)(F)F)c12` are less than 30 µg/mL, 4000 nM, greater than 20 ×10⁻⁶ cm/s and 400 nM.
Compound `CNc1ncnc2c1sc1nc(C)cc(C)c12` showed a solubility in data set [1] of less than 30 µg/mL. For the same compound, the IC50 in data set [2] was greater than 30000 nM. In addition, the Papp in data set [3] is greater than 20 ×10⁻⁶ cm/s. Also, in [4], the Ki was greater than 3000 nM.
On the same counts, the results for `Nc1ncnc2c1sc1ncccc12` are less than 30 µg/mL, 12000 nM, greater than 20 ×10⁻⁶ cm/s and 1200 nM.
For `Cc1c2c(nc3sc4c(N)ncnc4c13)CCCC2`, in that order: less than 30 µg/mL, 20 nM, greater than 20 ×10⁻⁶ cm/s and 2 nM.
In [1], `Cc1cc(C)c2c(n1)sc1c(N)ncnc12` had a solubility of less than 30 µg/mL. Moreover, the Papp in [3] is greater than 20 ×10⁻⁶ cm/s.
The compound `Cc1nc2sc3c(N)ncnc3c2c2c1CCCC2` gave a solubility in [1] of less than 30 µg/mL. Moreover, the IC50 in data set [2] is 5 nM. The Papp in data set [3] was greater than 20 ×10⁻⁶ cm/s. The Ki in data set [4] was 0.5 nM.
In turn, `Cc1c2c(nc3sc4c(N)ncnc4c13)CCC2` yielded a solubility in [1] of less than 30 µg/mL. Besides, the IC50 in data set [2] worked out at 50 nM. Also, the Papp in [3] was greater than 20 ×10⁻⁶ cm/s. The inhibition constant Ki in data set [4] was determined as 5 nM.
For `Cc1cc(C)c2c(n1)sc1c(N(C)C)ncnc12`, in that order: less than 30 µg/mL, greater than 30000 nM, greater than 20 ×10⁻⁶ cm/s and greater than 3000 nM.
Consider `Cc1nc2sc3c(N)ncnc3c2c(C)c1C`, for which, in [1], the solubility was less than 30 µg/mL. In data set [2], the IC50 worked out at 40 nM. Besides, in [3], the Papp was greater than 20 ×10⁻⁶ cm/s. In addition, the Ki in data set [4] stood at 4 nM.
Regarding `CCc1c(C)nc2sc3c(N)ncnc3c2c1C`, the solubility in data set [1] was less than 30 µg/mL. In data set [2], the IC50 amounted to 10 nM. Further, the Papp in [3] was greater than 20 ×10⁻⁶ cm/s. The Ki in [4] was 1 nM.
For `Nc1ncnc2c1sc1ncc(-c3ccccc3)cc12`, in that order: less than 30 µg/mL, 9000 nM, greater than 20 ×10⁻⁶ cm/s and 900 nM.
Turning to `CCOC(=O)c1cc2c(nc1C)sc1c(N)ncnc12`, in [1], the solubility is less than 30 µg/mL. Besides, the IC50 in [2] came out at 10000 nM. For the same compound, the Papp in data set [3] was greater than 20 ×10⁻⁶ cm/s. Besides, the Ki in data set [4] was found to be 1000 nM.
On the same counts, the results for `Cc1cc(C)c2c(n1)sc1c(Nc3ccccc3)ncnc12` are less than 30 µg/mL, greater than 30000 nM, greater than 20 ×10⁻⁶ cm/s and greater than 3000 nM.
For `C=CCc1c(C)nc2sc3c(N)ncnc3c2c1C`, the Ki was greater than 5000 nM in [5]; 1100 nM in data set [6]; greater than 5000 nM in [7]; greater than 5000 nM in [8]; greater than 5000 nM in data set [9]; 2 nM in [4]. The Ki (at Ephrin type-B receptor 3; in data set [10]; in data set [11]; in [13]; in [14]; in data set [15]) was greater than 5000 nM each time. In data set [1], this compound returned a solubility of less than 30 µg/mL. Further, the IC50 in the data set with RKO was 6600 nM; in data set [2] it was 20 nM; in the data set with HCT-116 it was 8300 nM; in the data set with SW480, 9600 nM. Besides, the Papp in [3] is greater than 20 ×10⁻⁶ cm/s. In [12], the result was Active.
In turn, `Cc1nc2sc3c(N)ncnc3c2c(C)c1Cc1ccccc1` showed a solubility in [1] of less than 30 µg/mL. Moreover, the IC50 in data set [2] amounted to 2000 nM. For the same compound, in data set [3], the Papp is greater than 20 ×10⁻⁶ cm/s. Further, in [4], the Ki was found to be 200 nM.
